Results taken from ChEMBL document CHEMBL1124174, “Substituted benzamides. 1. Potential nondopaminergic antagonists of chemotherapy-induced nausea and emesis” (J Med Chem, 1988).
Where “and” joins values, the source holds several entries; their conditions need not be identical. Identical values can stand only once.

Tests used:
[1] = biological target: D(2) dopamine receptor (Canis lupus familiaris) (UniProt Q9GJU1); test: In vivo antagonism activity against dopamine D2 receptor was measured as emesis in dog when administered subcutaneously; assay type: functional, organism-based
Chain of D(2) dopamine receptor (Canis lupus familiaris) (Q9GJU1 whole entry): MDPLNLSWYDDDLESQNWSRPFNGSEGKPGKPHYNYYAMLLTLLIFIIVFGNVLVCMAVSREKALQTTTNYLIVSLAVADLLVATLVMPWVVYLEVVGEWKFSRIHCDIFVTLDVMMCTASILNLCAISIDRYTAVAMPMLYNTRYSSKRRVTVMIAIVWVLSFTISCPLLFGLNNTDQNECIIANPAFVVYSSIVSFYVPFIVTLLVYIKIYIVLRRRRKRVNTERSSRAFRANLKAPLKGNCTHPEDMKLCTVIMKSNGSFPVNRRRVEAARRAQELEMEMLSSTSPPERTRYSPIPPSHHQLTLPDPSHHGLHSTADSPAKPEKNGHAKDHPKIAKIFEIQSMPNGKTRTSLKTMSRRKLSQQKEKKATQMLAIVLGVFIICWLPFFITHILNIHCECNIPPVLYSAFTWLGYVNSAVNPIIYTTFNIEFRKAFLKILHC

[2] = biological target: D(2) dopamine receptor (Rattus norvegicus) (UniProt P61169); test: In vivo antagonism activity against D2 receptor was measured as stereotypy in rat when administered subcutaneously; assay type: functional, organism-based
Chain of D(2) dopamine receptor (Rattus norvegicus) (P61169 whole entry): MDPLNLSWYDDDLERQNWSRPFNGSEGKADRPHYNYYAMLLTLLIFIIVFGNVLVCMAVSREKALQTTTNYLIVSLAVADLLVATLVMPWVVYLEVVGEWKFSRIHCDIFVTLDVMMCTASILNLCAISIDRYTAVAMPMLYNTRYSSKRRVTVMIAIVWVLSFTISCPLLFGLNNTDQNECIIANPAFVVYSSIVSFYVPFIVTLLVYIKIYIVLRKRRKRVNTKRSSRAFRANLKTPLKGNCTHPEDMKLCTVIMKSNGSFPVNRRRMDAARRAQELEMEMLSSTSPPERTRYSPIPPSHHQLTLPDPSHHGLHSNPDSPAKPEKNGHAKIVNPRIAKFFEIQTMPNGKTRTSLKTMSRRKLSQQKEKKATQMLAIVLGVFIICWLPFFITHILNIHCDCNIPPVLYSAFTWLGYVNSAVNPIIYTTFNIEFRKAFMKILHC
Outline: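 Male Long Evans rats (275 g) were dosed sc in dilute aqueous HCl (pH 4.5-5.5) 30 min before apomorphine (1 mg/kg sc).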

[3] = system: Mustela putorius furo; test: In vivo antagonism of cisplatin-induced emesis in ferret measured as percentage protection for twice the dose of 3 mg/kg and in 2 ferrets; assay type: functional
Outline: (§1)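 Nonfasted castrated male Fitch ferrets (1–1.5 kg) had jugular catheters implanted ≥48 h earlier under anesthesia. Compounds or saline were given iv twice, 5 min before and 90 min after cisplatin (12 mg/kg iv; 12 mg/mL in warm 0.9% saline). Emesis was observed up to 4 h; events within 1 min counted as one episode. Results were given as mean emetic episodes and % protection versus a pooled historical/concurrent control. t test versus saline.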

[4] = biological target: D(2) dopamine receptor (Rattus norvegicus) (UniProt P61169); test: In vivo antagonistic activity against dopamine D2 receptor was measured as catalepsy in rat when administered subcutaneously; assay type: functional, organism-based
Outline: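 Male Long Evans rats (275 g) received graded sc doses in dilute aqueous HCl (pH 4.5-5.5). They were observed 180 min for catalepsy, scored when the animal stayed stationary ≥15 s on a four-cork template.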

[5] = biological target: D(2) dopamine receptor (Rattus norvegicus, UniProt P61169); test: In vitro antagonistic activity against Dopamine receptor D2 was evaluated for the inhibition of [3H]spiperone binding
Chain of D(2) dopamine receptor (P61169 whole entry): as above
Outline: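 Rat striatal membranes were prepared by differential centrifugation in 50 mM Tris pH 7.4 at 4 °C. Membrane protein (10 mg) was incubated 15 min at 37 °C with 0.1 nM [3H]spiperone and varying competitor concentrations. Buffer: 50 mM Tris HCl pH 7.5, 0.1% ascorbic acid, pargyline, 120 mM NaCl, 5 mM KCl, 2 mM CaCl2, 1 mM MgCl2. (+)-Butaclamol defined nonspecific binding. Bound ligand was collected by filtration and scintillation counted. IC50 by log-logit regression.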

[6] = system: Canis familiaris; test: In vivo antagonism of cisplatin-induced emesis in dog measured as percentage protection for twice the dose of 6 mg/kg in 2 dogs; assay type: functional, Canis lupus familiaris
Outline: (§2)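 Nonfasted mature male or female beagles were dosed sc twice, 30 min before and 120 min after cisplatin (3 mg/kg iv; 3 mg/mL in warm 0.9% saline, used immediately). Emesis was observed up to 5 h; events within 2 min counted as one episode. Results were given as mean emetic episodes and % protection versus a dynamic control (historical and concurrent saline means pooled). t test versus saline.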

[7] = system: Canis familiaris; test: In vivo antagonism of cisplatin-induced emesis in dog measured as emetic episodes, twice the dose of 6 mg/kg in 2 dogs; assay type: functional, Canis lupus familiaris; outline: as §2
[8] = system: Mustela putorius furo; test: In vivo antagonism of cisplatin-induced emesis in ferret measured as emetic episodes, twice the dose of 3 mg/kg and in 3 ferrets; assay type: functional; outline: as §1
[9] = system: Canis familiaris; test: In vivo antagonism of cisplatin-induced emesis in dog measured as emetic episodes, twice the dose of 0.3 mg/kg in 2 dogs; assay type: functional, Canis lupus familiaris; outline: as §2
[10] = system: Mustela putorius furo; test: In vivo antagonism of cisplatin-induced emesis in ferret measured as percentage protection for twice the dose of 3 mg/kg and in 3 ferrets; assay type: functional; outline: as §1
[11] = system: Mustela putorius furo; test: In vivo antagonism of cisplatin-induced emesis in ferret measured as emetic episodes, twice the dose of 0. 3 mg/kg and in 3 ferrets; assay type: functional; outline: as §1
[12] = system: Mustela putorius furo; test: In vivo antagonism of cisplatin-induced emesis in ferret measured as percentage protection for twice the dose of 3 mg/kg
[13] = system: Canis familiaris; test: In vivo antagonism of cisplatin-induced emesis in dog measured as percentage protection for twice the dose of 0.3 mg/kg in 2 dogs; assay type: functional, Canis lupus familiaris; outline: as §2
[14] = system: Canis familiaris; test: In vivo antagonism of cisplatin-induced emesis in dog measured as percentage protection for twice the dose of 3 mg/kg in 2 dogs; assay type: functional, Canis lupus familiaris; outline: as §2
[15] = system: Canis familiaris; test: In vivo antagonism of cisplatin-induced emesis in dog measured as emetic episodes, twice the dose of 3 mg/kg in 2 dogs; assay type: functional, Canis lupus familiaris; outline: as §2
[16] = system: Canis familiaris; test: In vivo antagonism of cisplatin-induced emesis in dog measured as percentage protection for twice the dose of 1 mg/kg in 2 dogs; assay type: functional, Canis lupus familiaris; outline: as §2
[17] = system: Mustela putorius furo; test: In vivo antagonism of cisplatin-induced emesis in ferret measured as percentage protection for twice the dose of 1 mg/kg and in 3 ferrets; assay type: functional; settings: 1 mg/kg; outline: as §1
[18] = system: Canis familiaris; test: In vivo antagonism of cisplatin-induced emesis in dog measured as emetic episodes, twice the dose of 1 mg/kg in 2 dogs; assay type: functional, Canis lupus familiaris; outline: as §2
[19] = system: Mustela putorius furo; test: In vivo antagonism of cisplatin-induced emesis in ferret measured as emetic episodes, twice the dose of 1 mg/kg and in 3 ferrets; assay type: functional; outline: as §1
[20] = system: Mustela putorius furo; test: in vivo antagonism of cisplatin-induced emesis in ferret measured as emetic episodes, twice the dose of 0.3 mg/kg and in 3 ferrets; assay type: functional
Outline: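 Nonfasted castrated male Fitch ferrets (1–1.5 kg) carried jugular vein catheters implanted at least 48 h earlier under general anesthesia. Test compound or saline was given iv twice, 5 min before and 90 min after cisplatin (12 mg/kg iv; 12 mg/mL in warm saline). Emesis was watched for 4 h, with events within 1 min counted as one episode. % protection is relative to a pooled historical-plus-concurrent control, with t test versus saline.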

[21] = system: Mustela putorius furo; test: In vivo antagonism of cisplatin-induced emesis in ferret measured as emetic episodes, twice the dose of 0.3 mg/kg and in 3 ferrets; assay type: functional; settings: in the assay text read “in 2 ferrets” for “in 3 ferrets”; outline: as §1
[22] = system: Mustela putorius furo; test: In vivo antagonism of cisplatin-induced emesis in ferret measured as percentage protection for twice the dose of 0.3 mg/kg and in 3 ferrets; assay type: functional; outline: as §1
[23] = system: Canis familiaris; test: In vivo antagonism of cisplatin-induced emesis in dog measured as emetic episodes, twice the dose of 6 mg/kg in 3 dogs; assay type: functional, Canis lupus familiaris
Outline: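 Nonfasted mature male or female beagles received test compound or saline sc twice, 30 min before and 120 min after cisplatin (3 mg/kg iv; 3 mg/mL in warm 0.9% saline, used at once). Emesis observed up to 5 h. Emetic episode = expulsion of stomach content; events within 2 min counted as one. Protection calculated against a dynamic control (historical mean pooled with concurrent saline control).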

[24] = system: Canis familiaris; test: In vivo antagonism of cisplatin-induced emesis in dog measured as emetic episodes, twice the dose of 3 mg/kg in 3 dogs; assay type: functional, Canis lupus familiaris; outline: as §2
[25] = system: Mustela putorius furo; test: In vitro antagonism of cisplatin-induced emesis in ferret measured as percentage protection for twice the dose of 1 mg/kg and in 3 ferrets; assay type: functional; settings: in the assay text read “In vivo” for “In vitro”; outline: as §1

ED50 [2] [mg/kg]	IC50 [5] [nM]	Structure (SMILES)	ED50 [1] [mg/kg]	ED50 [4] [mg/kg]	Emetic episodes [8]	Protection [10] [%]	further results
> 40	> 1000	C=CCCOc1cc(N)c(Cl)cc1C(=O)NCCN(CC)CC	> 3	> 40	3.7	50	Protection [14]: 71%; Emetic episodes [15]: 3.5
–	> 1000	CCN(CC)CCNC(=O)c1cc(Cl)c(N)cc1OC[C@@H](C)O (stereo in doubt; 8e)	–	–	–	–	Protection ([16]; 1 mg/kg): 92%; Protection [17]: 73%; Emetic episodes ([9]; 0.3 mg/kg): 6.5; Emetic episodes ([18]; 1 mg/kg): 1; Protection ([13]; 0.3 mg/kg): 45%; Emetic episodes ([19]; 1 mg/kg): 2; Emetic episodes [20]: 6; Protection [21]: 18%
> 40	> 1000	CCN(CC)CCNC(=O)c1cc(Cl)c(N)cc1OCC(OC)OC	> 3	> 40	1.3	82	Protection [16]: 88%; Emetic episodes [11]: 6.7; Protection [22]: 0%; Emetic episodes [18]: 1.5
> 40	–	C=CCN1CCCC1CNC(=O)c1cc2nn[nH]c2cc1OC (stereo not given) [ALIZAPRIDE]	0.3	> 40	5	27	Emetic episodes [23]: 4.7; Emetic episodes [24]: 4.3; Protection ([14]; 3 mg/kg): 69% and 66%

More lines, now with the values behind:

Structure (SMILES)	ED50 [2] [mg/kg]	IC50 [5] [nM]	ED50 [1] [mg/kg]	ED50 [4] [mg/kg]	Emetic episodes [8]	Protection [10] [%]	further results
CCN(CC)CCNC(=O)c1cc(Cl)c(N)cc1O	> 40	> 1000	> 1	> 40	–	–	Protection [3]: 40%; Protection [6]: 84%; Emetic episodes [7]: 2
CCN(CC)CCN1C(=O)c2cc(Cl)c(NC=O)cc2OC(C)=C1C	> 40	> 1000	> 3	> 40	0	100	Emetic episodes [9]: 9.5; Emetic episodes [11]: 4.7; Protection [12]: 32%; Protection [13]: 25%
CCN(CC)CCNC(=O)c1cc(Cl)c(N)cc1OC(C)(C)C(C)=O	> 40	> 1000	> 3	> 40	–	–	Protection [25]: 62%; Emetic episodes [9]: 2.7; Protection [13]: 77%; Emetic episodes [19]: 2.7
